In ChEMBL document CHEMBL4196009, “Novel vitexin-inspired scaffold against leukemia” (Eur J Med Chem, 2018):
Activity calls are given as the source filed them. The calls are words filed in the database; no cut-off is given here.

What was measured:
KOPN-8 [1] = assay: Induction of apoptosis in human KOPN8 cells assessed as upregulation of cleaved PARP level at 0.5 uM after 3 to 24 hrs by Western blot analysis; type: functional, cell-based
How it was run: (§1)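 KOPN-8 cells were exposed to compound for 3 h and 24 h, with or without N-acetylcysteine added to a parallel set as antioxidant. Lysates were analysed by Western blot for cleaved PARP, Mcl-1, Ser-2-phosphorylated RNAPII CTD, cMyc, total Rb and pRb. Signals were compared against controls for dose-dependent change.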

[2] = biological target: T1, Retinoblastoma-associated protein (Homo sapiens) (UniProt P06400); assay: Inhibition of Rb phosphorylation in human KOPN8 cells assessed as ratio of phosphorylated Rb to total Rb levels at 0.5 uM after 24 hrs by Western blot analysis relative to control; type: cell-based; how it was run: as §1
T1 sequence (whole entry): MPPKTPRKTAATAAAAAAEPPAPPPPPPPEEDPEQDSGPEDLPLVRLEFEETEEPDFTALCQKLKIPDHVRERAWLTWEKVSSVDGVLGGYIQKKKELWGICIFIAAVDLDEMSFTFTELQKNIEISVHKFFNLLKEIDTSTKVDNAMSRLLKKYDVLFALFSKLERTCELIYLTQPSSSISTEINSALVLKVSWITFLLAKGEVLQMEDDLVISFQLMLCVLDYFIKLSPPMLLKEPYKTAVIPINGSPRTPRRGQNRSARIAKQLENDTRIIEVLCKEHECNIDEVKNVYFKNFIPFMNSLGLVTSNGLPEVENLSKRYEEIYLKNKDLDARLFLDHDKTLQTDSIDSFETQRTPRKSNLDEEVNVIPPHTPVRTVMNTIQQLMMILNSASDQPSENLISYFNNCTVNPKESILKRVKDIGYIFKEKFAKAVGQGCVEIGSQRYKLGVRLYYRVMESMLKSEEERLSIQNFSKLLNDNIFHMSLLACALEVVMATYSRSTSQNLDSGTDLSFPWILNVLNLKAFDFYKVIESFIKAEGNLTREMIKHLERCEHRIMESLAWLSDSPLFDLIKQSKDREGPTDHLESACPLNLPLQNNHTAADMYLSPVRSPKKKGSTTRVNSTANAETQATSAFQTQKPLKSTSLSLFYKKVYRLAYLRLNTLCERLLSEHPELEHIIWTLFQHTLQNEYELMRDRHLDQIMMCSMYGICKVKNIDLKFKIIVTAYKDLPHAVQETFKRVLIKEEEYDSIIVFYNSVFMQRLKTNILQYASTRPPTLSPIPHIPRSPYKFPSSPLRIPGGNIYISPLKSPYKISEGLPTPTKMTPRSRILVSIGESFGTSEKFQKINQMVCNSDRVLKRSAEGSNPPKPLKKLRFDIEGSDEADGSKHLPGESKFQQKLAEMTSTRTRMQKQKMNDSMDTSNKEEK

[3] = biological target: T1, Retinoblastoma-associated protein (Homo sapiens); assay: Inhibition of Rb phosphorylation in human KOPN8 cells assessed as ratio of phosphorylated Rb to total Rb levels at 0.5 uM pre-treated with NAC for 1 hr and measured after 24 hrs by Western blot analysis relative to control; type: cell-based
How it was run: (§2)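 KOPN-8 pre-B ALL cells were treated for 3 h and 24 h, with or without N-acetyl cysteine added to a parallel set of cells as an antioxidant/ROS quencher. Lysates were analysed by Western blot for phosphorylated Rb and total Rb. The same blots also probed PARP cleavage, Mcl-1, Ser-2-phosphorylated RNAPII CTD and cMyc.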

KOPN-8 [4] = assay: Effect on c-Myc expression in human KOPN8 cells at 0.5 uM after 3 hrs by Western blot analysis relative to control; type: functional
MDA-MB-231 [5] = assay: Cell cycle arrest in human MDA-MB-231 cells assessed as accumulation at G2/M phase at 5 uM after 24 hrs by propidium iodide staining-based flow cytometry (reference value: 9.38%); type: functional
SEM cells = assay: Antiproliferative activity against human SEM cells after 72 hrs by CelTiter-Glo assay; type: functional, cell-based
Homo sapiens [6] = species on record: Homo sapiens; assay: Inhibition of RNA polymerase 2 C-terminal domain phosphorylation at Ser2 residue in human KOPN8 cells at 0.5 uM pre-treated with NAC for 1 hr and measured after 24 hrs by Western blot analysis relative to control; type: cell-based; how it was run: as §1
Homo sapiens [7] = species on record: Homo sapiens; assay: Inhibition of RNA polymerase 2 C-terminal domain phosphorylation at Ser2 residue in human KOPN8 cells at 0.5 uM pre-treated with NAC for 1 hr and measured after 3 hrs by Western blot analysis relative to control; type: cell-based; how it was run: as §1
KOPN-8 [8] = assay: Effect on c-Myc expression in human KOPN8 cells at 0.5 uM pre-treated with NAC for 1 hr and measured after 24 hrs by Western blot analysis relative to control; type: functional
HepG2 = assay: Antiproliferative activity against human HepG2 cells after 72 hrs by CelTiter-Glo assay; type: functional, cell-based; conditions: HepG2, 72 h
KOPN-8 [9] = assay: Induction of apoptosis in human KOPN8 cells assessed as effect on Mcl-1 level at 0.5 uM after 24 hrs by Western blot analysis relative to control; type: functional
KOPN-8 [10] = assay: Induction of apoptosis in human KOPN8 cells assessed as effect on Mcl-1 level at 0.5 uM pre-treated with NAC for 1 hr and measured after 3 hrs by Western blot analysis relative to control; type: functional
Homo sapiens [11] = species on record: Homo sapiens; assay: Inhibition of RNA polymerase 2 C-terminal domain phosphorylation at Ser2 residue in human KOPN8 cells at 0.5 uM after 3 hrs by Western blot analysis relative to control; type: cell-based; how it was run: as §1
KOPN-8 [12] = assay: Induction of apoptosis in human KOPN8 cells assessed as upregulation of cleaved PARP level at 0.5 uM pre-treated with NAC for 1 hr and measured after 3 to 24 hrs by Western blot analysis; type: functional, cell-based; how it was run: as §1
[13] = biological target: T1, Retinoblastoma-associated protein (Homo sapiens); assay: Inhibition of Rb phosphorylation in human KOPN8 cells assessed as ratio of phosphorylated Rb to total Rb levels at 0.5 uM pre-treated with NAC for 1 hr and measured after 3 hrs by Western blot analysis relative to control; type: cell-based; how it was run: as §2
BJ = assay: Antiproliferative activity against human BJ cells after 72 hrs by CelTiter-Glo assay; type: cell-based
SUP-B15 [14] = assay: Antiproliferative activity against human SUP-B15 cells after 72 hrs by CelTiter-Glo assay; type: functional, cell-based; conditions: SUP-B15, 72 h
KOPN-8 [15] = assay: Induction of apoptosis in human KOPN8 cells assessed as effect on Mcl-1 level at 0.5 uM after 3 hrs by Western blot analysis relative to control; type: functional
MDA-MB-231 [16] = assay: Cell cycle arrest in human MDA-MB-231 cells assessed as accumulation at S phase at 5 uM after 24 hrs by propidium iodide staining-based flow cytometry (reference value: 20.15%); type: functional
KOPN-8 [17] = assay: Antiproliferative activity against human KOPN8 cells after 72 hrs by CelTiter-Glo assay; type: functional, cell-based; conditions: KOPN-8, 72 h
MDA-MB-231 [18] = assay: Cell cycle arrest in human MDA-MB-231 cells assessed as accumulation at G0/G1 phase at 5 uM after 24 hrs by propidium iodide staining-based flow cytometry (reference value: 70.47%); type: functional
UoC-B1 = assay: Antiproliferative activity against human UOCB1 cells after 72 hrs by CelTiter-Glo assay; type: functional, cell-based; conditions: UoC-B1, 72 h
KOPN-8 [19] = assay: Effect on c-Myc expression in human KOPN8 cells at 0.5 uM pre-treated with NAC for 1 hr and measured after 3 hrs by Western blot analysis relative to control; type: functional
KOPN-8 [20] = assay: Induction of apoptosis in human KOPN8 cells assessed as effect on Mcl-1 level at 0.5 uM pre-treated with NAC for 1 hr and measured after 24 hrs by Western blot analysis relative to control; type: functional
KOPN-8 [21] = assay: Effect on c-Myc expression in human KOPN8 cells at 0.5 uM after 24 hrs by Western blot analysis relative to control; type: functional
[22] = biological target: T1, Retinoblastoma-associated protein (Homo sapiens); assay: Inhibition of Rb phosphorylation in human KOPN8 cells assessed as ratio of phosphorylated Rb to total Rb levels at 0.5 uM after 3 hrs by Western blot analysis relative to control; type: cell-based; how it was run: as §2
Homo sapiens [23] = species on record: Homo sapiens; assay: Inhibition of RNA polymerase 2 C-terminal domain phosphorylation at Ser2 residue in human KOPN8 cells at 0.5 uM after 24 hrs by Western blot analysis; type: cell-based; how it was run: as §1
SUP-B15 [24] = assay: Induction of apoptosis in human SUP-B15 cells assessed as necrotic cells at 2 uM after 24 hrs by Annexin V-FITC/propidium iodide staining-based flow cytometry (reference value: 9.2%); type: functional
MDA-MB-231 [25] = assay: Cell cycle arrest in human MDA-MB-231 cells assessed as accumulation at G2/M phase at 2.5 uM after 24 hrs by propidium iodide staining-based flow cytometry (reference value: 9.38%); type: functional
SUP-B15 [26] = assay: Induction of apoptosis in human SUP-B15 cells assessed as viable cells at 2 uM after 24 hrs by Annexin V-FITC/propidium iodide staining-based flow cytometry (reference value: 82.8%); type: functional; conditions: SUP-B15, 24 h, read-out: Activity
MDA-MB-231 [27] = assay: Cell cycle arrest in human MDA-MB-231 cells assessed as accumulation at S phase at 2.5 uM after 24 hrs by propidium iodide staining-based flow cytometry (reference value: 20.15%); type: functional
KOPN-8 [28] = assay: Induction of apoptosis in human KOPN8 cells assessed as early apoptotic cells at 2 uM after 24 hrs by Annexin V-FITC/propidium iodide staining-based flow cytometry (reference value: 0.1%); type: functional
KOPN-8 [29] = assay: Induction of apoptosis in human KOPN8 cells assessed as late apoptotic cells at 2 uM after 24 hrs by Annexin V-FITC/propidium iodide staining-based flow cytometry (reference value: 9.5%); type: functional
SUP-B15 [30] = assay: Induction of apoptosis in human SUP-B15 cells assessed as late apoptotic cells at 2 uM after 24 hrs by Annexin V-FITC/propidium iodide staining-based flow cytometry (reference value: 2.2%); type: functional
SUP-B15 [31] = assay: Induction of apoptosis in human SUP-B15 cells assessed as early apoptotic cells at 2 uM after 24 hrs by Annexin V-FITC/propidium iodide staining-based flow cytometry (reference value: 0.1%); type: functional
KOPN-8 [32] = assay: Induction of apoptosis in human KOPN8 cells assessed as viable cells at 2 uM after 24 hrs by Annexin V-FITC/propidium iodide staining-based flow cytometry (reference value: 85.2%); type: functional; conditions: KOPN-8, 24 h, read-out: Activity
MDA-MB-231 [33] = assay: Cell cycle arrest in human MDA-MB-231 cells assessed as accumulation at G0/G1 phase at 2.5 uM after 24 hrs by propidium iodide staining-based flow cytometry (reference value: 70.47%); type: functional
KOPN-8 [34] = assay: Cell cycle arrest in human KOPN8 cells assessed as accumulation at S phase at 2 uM after 24 hrs by propidium iodide staining-based flow cytometry (reference value: 66.56%); type: functional
KOPN-8 [35] = assay: Cell cycle arrest in human KOPN8 cells assessed as accumulation at G2/M phase at 2 uM after 24 hrs by propidium iodide staining-based flow cytometry (reference value: 9.67%); type: functional
KOPN-8 [36] = assay: Induction of apoptosis in human KOPN8 cells assessed as necrotic cells at 2 uM after 24 hrs by Annexin V-FITC/propidium iodide staining-based flow cytometry (reference value: 0.2%); type: functional
KOPN-8 [37] = assay: Cell cycle arrest in human KOPN8 cells assessed as accumulation at G0/G1 phase at 2 uM after 24 hrs by propidium iodide staining-based flow cytometry (reference value: 24.77%); type: functional

CN1CC[C@H](c2c(O)cc(O)c3c(=O)cc(-c4ccccc4Cl)oc23)[C@H](O)C1 [ALVOCIDIB]
Activity (KOPN-8 [1]): Active | fold change (FC) [2]: 1 | fold change (FC) [3]: 1.1 | fold change (FC) (KOPN-8 [4]): 0.2 | Activity (MDA-MB-231 [5]): 16.47% | EC50 (SEM cells): 204 nM | fold change (FC) (Homo sapiens [6]): 0 | fold change (FC) (Homo sapiens [7]): 0.6 | fold change (FC) (KOPN-8 [8]): 0 | EC50 (HepG2): 146 nM | fold change (FC) (KOPN-8 [9]): 0 | fold change (FC) (KOPN-8 [10]): 0.2 | fold change (FC) (Homo sapiens [11]): 0.4 | Activity (KOPN-8 [12]): Active | fold change (FC) [13]: 1.1 | EC50 (BJ): > 86200 nM | EC50 (SUP-B15 [14]): > 86200 nM | fold change (FC) (KOPN-8 [15]): 0.2 | Activity (MDA-MB-231 [16]): 17.5% | EC50 (KOPN-8 [17]): 193 nM | Activity (MDA-MB-231 [18]): 66.03% | EC50 (UoC-B1): 208 nM | fold change (FC) (KOPN-8 [19]): 0.2 | fold change (FC) (KOPN-8 [20]): 0 | fold change (FC) (KOPN-8 [21]): 0 | fold change (FC) [22]: 0.9 | fold change (FC) (Homo sapiens [23]): 0

CN[C@@H]1C[C@H]2O[C@@](C)([C@@H]1OC)n1c3ccccc3c3c4c(c5c6ccccc6n2c5c31)C(=O)NC4 [STAUROSPORINE]
Activity (SUP-B15 [24]): 39.4% | Activity (MDA-MB-231 [25]): 6.8% | viability at 2 µM (SUP-B15 [26]): 9.8% | Activity (MDA-MB-231 [27]): 42.21% | Activity (KOPN-8 [28]): 0.2% | Activity (KOPN-8 [29]): 74.4% | Activity (SUP-B15 [30]): 44.2% | Activity (SUP-B15 [31]): 0.2% | viability at 2 µM (KOPN-8 [32]): 0.3% | Activity (MDA-MB-231 [33]): 50.99% | Activity (KOPN-8 [34]): 30.37% | Activity (KOPN-8 [35]): 20.08% | Activity (KOPN-8 [36]): 0.1% | Activity (KOPN-8 [37]): 49.55%
